The M2OR odorant receptor database
Substitutions are numbered along the chain they refer to.

Columns and labels:
Details in all cases: stereoisomer not certain
OR5DG A156T = tested on: T1, OR5DG A156T
T1 sequence (whole entry): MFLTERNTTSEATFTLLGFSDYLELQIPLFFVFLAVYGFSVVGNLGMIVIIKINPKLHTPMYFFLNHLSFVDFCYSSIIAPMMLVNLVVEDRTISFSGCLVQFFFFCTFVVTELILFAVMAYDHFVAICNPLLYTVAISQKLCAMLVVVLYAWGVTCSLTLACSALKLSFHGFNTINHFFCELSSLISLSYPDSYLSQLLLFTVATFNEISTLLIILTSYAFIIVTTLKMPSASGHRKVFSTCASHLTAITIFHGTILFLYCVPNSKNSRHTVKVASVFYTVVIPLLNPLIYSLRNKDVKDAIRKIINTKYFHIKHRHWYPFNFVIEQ
In short: (§1)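 Values were gathered from published papers (main text and supplementary material), with extra details requested from the original authors when needed, and checked for typos and inconsistencies. Each receptor–molecule pair is called responsive (active) if the original authors judged the measured signal statistically different from baseline, and non-responsive (inactive) otherwise. Assay methods varied by source, often transient mammalian cell-line luciferase assays. Recorded details include cell line, G-protein, co-transfected protein and tags.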

OR5DI = tested on: T2, OR5DI
T2 sequence (whole entry): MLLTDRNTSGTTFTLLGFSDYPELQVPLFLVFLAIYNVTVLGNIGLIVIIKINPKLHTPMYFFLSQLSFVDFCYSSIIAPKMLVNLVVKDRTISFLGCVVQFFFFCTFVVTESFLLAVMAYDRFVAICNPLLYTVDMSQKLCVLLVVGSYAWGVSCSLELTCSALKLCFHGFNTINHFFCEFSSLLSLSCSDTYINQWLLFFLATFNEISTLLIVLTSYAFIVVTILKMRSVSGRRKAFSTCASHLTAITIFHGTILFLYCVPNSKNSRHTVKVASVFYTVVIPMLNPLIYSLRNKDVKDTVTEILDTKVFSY
In short: as §1

OR5F1 (Homo sapiens) = target: T3, OR5F1 (Homo sapiens) (UniProt O95221)
T3 sequence (whole entry): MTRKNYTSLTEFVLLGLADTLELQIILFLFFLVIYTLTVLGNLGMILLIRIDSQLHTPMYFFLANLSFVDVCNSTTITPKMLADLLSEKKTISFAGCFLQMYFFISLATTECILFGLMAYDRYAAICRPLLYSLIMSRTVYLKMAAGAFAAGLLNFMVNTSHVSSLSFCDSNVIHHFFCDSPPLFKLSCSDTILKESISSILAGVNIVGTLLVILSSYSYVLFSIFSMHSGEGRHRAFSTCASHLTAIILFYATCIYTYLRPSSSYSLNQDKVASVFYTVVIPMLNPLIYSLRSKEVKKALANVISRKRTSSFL
In short: as §1

OR5F1 = tested on: T4, OR5F1
T4 sequence (whole entry): T3 sequence (whole entry) with S294N
In short: as §1

OR5H1 (Homo sapiens) = target: T5, OR5H1 (Homo sapiens) (UniProt A6NKK0)
T5 sequence (whole entry): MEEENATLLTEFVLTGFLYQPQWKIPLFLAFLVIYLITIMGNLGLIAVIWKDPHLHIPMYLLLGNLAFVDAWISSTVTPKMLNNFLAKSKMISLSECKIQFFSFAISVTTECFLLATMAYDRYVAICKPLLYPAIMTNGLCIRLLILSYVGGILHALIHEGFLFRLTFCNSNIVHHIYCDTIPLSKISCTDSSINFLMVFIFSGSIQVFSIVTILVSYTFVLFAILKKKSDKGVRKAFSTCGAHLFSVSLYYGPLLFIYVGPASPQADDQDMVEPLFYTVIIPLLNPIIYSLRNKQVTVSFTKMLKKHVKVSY
In short: as §1

OR5H1 F17L A30T H56Q = tested on: T6, OR5H1 F17L A30T H56Q
T6 sequence (whole entry): T5 sequence (whole entry) with F17L, A30T, H56Q
In short: as §1

OR5H1 T181N = tested on: T7, OR5H1 T181N
T7 sequence (whole entry): T5 sequence (whole entry) with T181N
In short: as §1

OR5H14 (Homo sapiens) = target: T8, OR5H14 (Homo sapiens) (UniProt A6NHG9)
T8 sequence (whole entry): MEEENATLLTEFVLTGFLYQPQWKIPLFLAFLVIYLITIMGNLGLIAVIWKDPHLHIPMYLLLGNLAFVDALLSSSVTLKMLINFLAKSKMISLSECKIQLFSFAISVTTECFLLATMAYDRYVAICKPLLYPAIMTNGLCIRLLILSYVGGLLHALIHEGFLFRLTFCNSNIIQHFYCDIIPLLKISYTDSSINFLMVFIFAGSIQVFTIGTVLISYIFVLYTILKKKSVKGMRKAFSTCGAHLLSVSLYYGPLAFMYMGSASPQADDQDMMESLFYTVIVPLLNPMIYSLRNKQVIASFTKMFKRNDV
In short: as §1

OR5H15 (Homo sapiens) = target: T9, OR5H15 (Homo sapiens) (UniProt A6NDH6)
T9 sequence (whole entry): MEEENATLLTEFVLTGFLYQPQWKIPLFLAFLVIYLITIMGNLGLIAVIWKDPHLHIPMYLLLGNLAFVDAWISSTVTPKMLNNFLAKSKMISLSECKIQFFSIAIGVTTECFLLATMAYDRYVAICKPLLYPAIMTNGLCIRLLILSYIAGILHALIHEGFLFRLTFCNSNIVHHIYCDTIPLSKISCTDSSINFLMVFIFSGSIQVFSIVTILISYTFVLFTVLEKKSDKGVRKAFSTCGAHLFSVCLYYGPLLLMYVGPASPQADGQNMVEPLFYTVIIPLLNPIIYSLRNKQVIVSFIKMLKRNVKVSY
In short: as §1

OR5G3 (Homo sapiens) = OR5G3 (Homo sapiens) (UniProt P0C626)
In short: as §1

Measured: odorant receptor agonist call

Chain of OR5G3 (Homo sapiens) (P0C626 whole entry): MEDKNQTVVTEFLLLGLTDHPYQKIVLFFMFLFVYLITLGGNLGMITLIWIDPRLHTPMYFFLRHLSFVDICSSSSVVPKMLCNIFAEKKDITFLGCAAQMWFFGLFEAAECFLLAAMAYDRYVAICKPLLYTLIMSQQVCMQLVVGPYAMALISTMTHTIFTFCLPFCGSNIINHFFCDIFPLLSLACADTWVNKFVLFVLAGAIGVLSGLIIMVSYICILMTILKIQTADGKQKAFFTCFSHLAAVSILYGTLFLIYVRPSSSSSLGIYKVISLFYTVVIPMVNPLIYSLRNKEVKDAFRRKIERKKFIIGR

CCCC(S)CCOC(C)=O (centres undefined)
not listed: OR5G3 (Homo sapiens)
inactive: all other assays above

CCC1OC(C)=C(O)C1=O (centres undefined)
not listed: OR5G3 (Homo sapiens)
inactive: all other assays above

CC1CCCCCCCCCCCCC(=O)C1 (centres undefined)
inactive: OR5F1 (Homo sapiens) | OR5G3 (Homo sapiens) | OR5H14 (Homo sapiens) | OR5H15 (Homo sapiens)

CC1=C(O)C(=O)C(C)O1 (centres undefined)
not listed: OR5G3 (Homo sapiens)
inactive: all other assays above

CC1=NC(C)C(C)S1 (centres undefined)
not listed: OR5G3 (Homo sapiens)
inactive: all other assays above

CCCCCC(=O)C(C)C(C)=O (centres undefined)
inactive: OR5F1 (Homo sapiens) | OR5H1 (Homo sapiens) | OR5H14 (Homo sapiens) | OR5H15 (Homo sapiens)

CCC(S)C(C)CO (centres undefined)
inactive: OR5F1 (Homo sapiens) | OR5H1 (Homo sapiens) | OR5H14 (Homo sapiens) | OR5H15 (Homo sapiens)

CCCCC(S)C(C)CO (centres undefined)
inactive: OR5F1 (Homo sapiens) | OR5H1 (Homo sapiens) | OR5H14 (Homo sapiens) | OR5H15 (Homo sapiens)

Cc1cnc(C)c(C)n1
not listed: OR5G3 (Homo sapiens)
inactive: all other assays above

CCCCCC(S)C(C)CO (centres undefined)
inactive: OR5F1 (Homo sapiens) | OR5H1 (Homo sapiens) | OR5H14 (Homo sapiens) | OR5H15 (Homo sapiens)

CCC1OC(=O)C(O)=C1C (centres undefined)
not listed: OR5G3 (Homo sapiens)
inactive: all other assays above

CC(=O)c1c(C)c([N+](=O)[O-])c(C(C)(C)C)c([N+](=O)[O-])c1C
inactive: OR5F1 (Homo sapiens) | OR5G3 (Homo sapiens) | OR5H14 (Homo sapiens) | OR5H15 (Homo sapiens)

CCCCCCC=CCCC=O
not listed: OR5H1 T181N | OR5G3 (Homo sapiens)
inactive: all other assays above

CC(CO)CS (centres undefined)
inactive: OR5F1 (Homo sapiens) | OR5H1 (Homo sapiens) | OR5H14 (Homo sapiens) | OR5H15 (Homo sapiens)

CC1=C(O)C(=O)OC1C (centres undefined)
not listed: OR5G3 (Homo sapiens)
inactive: all other assays above
